High-throughput results (PubChem BioAssay)
CASP6 VEID inh: caspase-6 (human) enzyme inhibition. actives 0.53% (n = 350,000). inhibition, % at 12.5 µM. purified caspase-6, Z-VEID-R110 cleavage fluorescence. AID 686996;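 active = mean inhibition across replicates at least about 35%, with every replicate also reaching that limit, limit read from the data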;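 note: 0% = median of neutral control wells and 100% = no fluorescence left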
DNMT1 block: inhibitors of human DNMT1; actives 0.83% (n = 360,000); AID 588458; P26358; DNMT1 molecular beacon, Hinp1I cleavage, fluorescence; inhibition (reported as % activation of signal), % at 10 µM
Target sequence (P26358 504-1616 limits assumed): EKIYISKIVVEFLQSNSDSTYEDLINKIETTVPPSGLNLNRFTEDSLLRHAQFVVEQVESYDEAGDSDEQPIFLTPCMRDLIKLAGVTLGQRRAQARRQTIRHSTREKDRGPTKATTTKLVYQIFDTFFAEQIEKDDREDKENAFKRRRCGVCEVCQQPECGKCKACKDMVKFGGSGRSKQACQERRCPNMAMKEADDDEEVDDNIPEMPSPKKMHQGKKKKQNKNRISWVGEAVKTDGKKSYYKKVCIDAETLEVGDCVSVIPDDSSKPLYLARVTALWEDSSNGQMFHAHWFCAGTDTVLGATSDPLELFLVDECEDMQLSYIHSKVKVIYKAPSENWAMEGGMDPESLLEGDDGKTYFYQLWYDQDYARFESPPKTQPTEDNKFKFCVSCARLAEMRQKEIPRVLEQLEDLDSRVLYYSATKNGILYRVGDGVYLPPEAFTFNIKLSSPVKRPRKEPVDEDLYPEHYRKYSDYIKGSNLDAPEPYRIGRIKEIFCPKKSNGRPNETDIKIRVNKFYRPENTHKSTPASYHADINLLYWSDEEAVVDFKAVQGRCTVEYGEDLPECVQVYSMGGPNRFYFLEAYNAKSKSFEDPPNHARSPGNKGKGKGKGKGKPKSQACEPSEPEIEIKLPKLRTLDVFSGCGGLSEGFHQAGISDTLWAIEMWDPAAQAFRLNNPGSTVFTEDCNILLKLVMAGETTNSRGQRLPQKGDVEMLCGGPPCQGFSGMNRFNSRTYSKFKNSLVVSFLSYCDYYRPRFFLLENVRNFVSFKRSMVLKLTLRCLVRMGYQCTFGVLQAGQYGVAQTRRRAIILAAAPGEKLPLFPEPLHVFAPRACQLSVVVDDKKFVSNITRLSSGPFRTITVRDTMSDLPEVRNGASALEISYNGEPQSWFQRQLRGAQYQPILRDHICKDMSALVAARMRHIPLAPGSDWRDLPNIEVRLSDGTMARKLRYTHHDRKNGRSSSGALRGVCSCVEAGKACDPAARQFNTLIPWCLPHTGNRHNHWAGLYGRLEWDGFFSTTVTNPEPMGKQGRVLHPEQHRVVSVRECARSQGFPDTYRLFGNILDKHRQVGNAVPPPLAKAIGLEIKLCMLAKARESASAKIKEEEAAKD
NSD2 inh: NSD2 (human) methyltransferase inhibition. inhibition, % at 12.5 µM. actives 0.54% (n = 310,000). O96028. NSD2 peptide methylation, AlphaScreen, 120 min
HCV NS3 hel inh: blocks Hepatitis C virus NS3 helicase unwinding; NS3 helicase DNA unwinding, Cy5 molecular beacon fluorescence; inhibition, % at 10.9 µM; actives 0.56% (n = 290,000); AID 1800;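 active = inhibition above the mean of all tested compounds plus 3 SD, set per campaign, cut at about 35% in these data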;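 note: 0% = DMSO wells and 100% = thioflavine S control wells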
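Compound dosing – single dose, 10.9 µM nominal final, DMSO 0.8% final · System – NS3 helicase fragment of HCV · Buffer or medium – MOPS pH 6.5, MgCl2, DTT, Tween20, BSA · Signal – Cy5 beacon fluorescence read at start and 1 h · Also added – annealed dual-labelled DNA beacon duplex, ATP-started · Schedule – 1 h at 25 °C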
Alpha artifact: interferes with AlphaScreen signal, flagging NSD2 false positives | shares compounds with NSD2 inh | AlphaScreen artifact counterscreen, preloaded methylated H4 peptide | AC35, µM (series often up to 10 µM), for inactives: at the highest dose activity change, negative = signal loss | actives 9.4% (n = 1,500); call rule not given here
* hit, by the source's call; / = no result given. Hits are enriched below; roughly 1.5% of the tested compounds scored in any of these assays. Cut-off read from the data, not from the text of the source, unless noted: active = inhibition above about 50%; inactive = the rest.

SMILES	CASP6 VEID inh	DNMT1 block	NSD2 inh	HCV NS3 hel inh	Alpha artifact
O=C(C[C@@H]1CC[C@H]2[C@@H](COC[C@H](O)CN2Cc2ccc(Cl)cc2)O1)NCc1cccc(F)c1	0.8	/	/	/	/
CCCC(=O)Nc1ccc(C(=O)O)cc1NC(=O)CCC	/	1.3	72.3*	-16.3	-1.6%
CCOC(=O)c1c2c(n(Cc3ccccc3)c1C)C(=O)C(=O)c1ccccc1-2	12.2	93.1*	62.8*	/	9.34µM*
O=C(CSCC(=O)N1CCOCC1)Nc1nc(-c2ccccc2)cs1	0.1	1.1	52.9*	-1.7	2.1%
CCCCc1nc2cc(C(=O)N3CCC(O)CC3)ccc2o1	0.3	0.2	66.2*	-2.2	-4.4%
COc1ccc(CC(=O)N2CCOCC2)cc1	/	3.1	-5.9	14.4	/
CCOc1ccccc1NCc1nnc(-c2ccccc2)o1	10.5	-6.4	65.6*	13.5	-1.9%
C=CCOCC(O)Cn1c(N2CCCC2)nc2c1c(=O)n(C)c(=O)n2C (stereo not drawn)	-3.4	1.7	53.0*	2.7	-0.2%
O=[N+]([O-])c1ccc(-[n+]2nc(-c3ccccc3)nn2-c2ccccc2)cc1	6.6	0.9	81.0*	3.9	0.914µM*
C[C@@H]1CN([C@H](C)CO)C(=O)c2cc(NC(=O)CCCN(C)C)ccc2O[C@@H](C)CCCCO[C@@H]1CN(C)Cc1ccc(C(=O)O)cc1	7.7	/	/	/	/
CC(=O)Nc1ccc(NC(=S)NC(=O)/C=C/c2ccc(Cl)cc2)cc1	-0.5	-19.9	3.3	-0.1	/
CNCc1cc(Br)c(OCC(=O)Nc2ccccc2OC)c(OC)c1	-2.5	1.2	73.0*	-17.1	-3.2%
COc1cccc(NC(=O)C[C@H]2CC[C@@H]3[C@@H](COc4ccc(NC(=O)c5ccccc5F)cc4C(=O)N3C)O2)c1	-2.7	/	/	/	/
O=C(O)COc1ccccc1C(Nc1ccccn1)c1cc(Cl)c2cccnc2c1O (stereo not drawn)	/	-0.3	-1.0	20.3	/
O=C(Nc1ccccc1)c1nc[nH]c1C(=O)NCCCCNC(=O)c1[nH]cnc1C(=O)Nc1ccccc1	2.5	-15.4	/	/	/
Cc1ccc(C)c(-n2c3nc(=O)[nH]c(=O)c-3cc3cc([N+](=O)[O-])ccc32)c1	50.0*	30.4	59.6*	-2.9	-8.1%
CCCCC(=Nc1ccc(N)cc1)C1=C(O)C(C(=O)OC)C(C)(C)CC1=O (stereo not drawn)	/	-26.2	1.2	18.0	/
CCn1c(SCC(=O)c2c(N)n(C)c(=O)n(C)c2=O)nnc1-c1ccccc1	/	/	/	-13.6	/
CCC(=O)N1CCN(c2ccc(Cl)cc2NC(=O)c2ccc(Br)o2)CC1	/	4.8	118.6*	-2.2	-7.9%
Cn1c(SCc2ccccc2C#N)nc2ccccc2c1=O	-2.1	-2.5	99.6*	16.0	-2.3%
Cc1cccc(Nc2nc3c(S(=O)(=O)c4ccccc4)nnn3c3ccccc23)c1	-2.9	42.3	-1.2	-2.1	/
CC(C)CN(C(=O)COC(=O)c1ccc([N+](=O)[O-])s1)c1c(N)n(Cc2ccccc2)c(=O)[nH]c1=O	82.2*	56.4*	65.2*	/	-1.2%
O=S(=O)(c1cccs1)N1CN(Cc2ccccc2)c2nc3ccccc3nc21	/	-2.2	1.1	-2.0	/
Cc1ccc(/C=C/C(=O)Nc2ccc(S(N)(=O)=O)cc2)o1	9.7	-0.2	16.4	3.3	/
CN(C)CCNc1ccc(CO)c2sc3ccc(O)cc3c(=O)c12	-31.5	40.5	/	/	/
SMILES	CASP6 VEID inh	DNMT1 block	NSD2 inh	HCV NS3 hel inh	Alpha artifact
O=C(Nc1cccnc1)c1ccc(COc2ccccc2Cl)o1	/	-3.2	126.7*	-24.5	-1.3%
COc1ccc(OC)c(C(=O)Nc2c(O)ccc3ccccc23)c1	1.0	-14.3	52.3*	/	2.2%
COc1ccc(/C(N)=N/OC(=O)/C=C/c2ccccc2)cc1	-2.4	-0.8	5.0	-1.2	/
CN(C)S(=O)(=O)c1ccc(Cl)c(C(=O)OCC(=O)c2ccco2)c1	2.2	4.1	55.4*	/	0.9%
O=C1CCCC2=C1C(c1ccc(O)c(O)c1)c1c(ccc3ncccc13)N2 (stereo not drawn)	62.2*	20.2	76.9*	26.3	0.2%
CC(=O)N1CCN(c2ccccc2NC(=O)c2ccc3ccccc3c2)CC1	2.3	-0.8	53.5*	-1.1	-0.9%
COc1ccc2c3c([nH]c2c1)[C@@H](CO)N(C(=O)C1CCCCC1)CC31CCN(C(=O)c2ccncc2)CC1	3.0	/	/	/	/
NC(=O)COC(=O)c1ccc(Cl)c(S(=O)(=O)N2CCN(c3ccc(F)cc3)CC2)c1	22.1	-0.9	52.0*	1.6	-5.5%
COc1ccc(S(=O)(=O)NCc2ccncc2)cc1OC	/	0.1	-0.7	5.2	/
O=C(C[C@H]1C=C[C@@H](NC(=O)CN2CCOCC2)[C@@H](CO)O1)NCc1cccc(F)c1	-2.0	/	/	/	/
C=CCC1CCCCC1=C(C#N)c1ccccc1 (stereo not drawn)	-3.2	3.7	53.3*	/	-5.4%
Cc1cc(NS(=O)(=O)c2ccc(NC(=O)CSc3nnc(-c4ccncc4)n3Cc3ccco3)cc2)nc(C)n1	/	/	56.0*	/	-1.2%
COc1ccc(NC(=O)c2cc(-c3cc(OC)c(OC)c(OC)c3)nc3ccccc23)cc1OC	-0.4	-1.6	0.0	-25.9	/
Cc1cccc(NC(=O)C2CCN(C(=O)NCc3ccccc3)CC2)c1C	1.4	1.3	66.3*	-2.1	-0.5%
O=C(Nc1ccccc1)N1CC(=O)N2[C@H](CO)[C@H](c3ccc(C#CC4CCCCC4)cc3)[C@@H]2C1	2.9	/	/	/	/
COc1ccccc1/C=N/Nc1cc(C)nc(N2CCOCC2)n1	0.6	-3.6	56.5*	-0.4	0.1%
O=C(O)C=C1C2CC3CC(C2)CC1C3	/	8.0	50.3*	7.5	-3.5%
O=c1c2c3c(sc2n(CCN2CCCC2)c(=O)n1Cc1ccco1)CCCCC3	/	3.3	6.8	-24.2	/
O=C1C=C(O)c2[nH]c(=O)ccc2C1=O	84.2*	4.3	93.8*	/	0.6%
Cc1cc(C)c(NC(=S)N(C)C)cc1C	4.7	-3.9	55.5*	6.7	1.5%
CCCc1nc2sc3ccccc3c(=O)c2c(=O)n1Cc1ccccc1	-2.2	-0.9	61.4*	/	-3.1%
COC(=O)c1ccc(N)cc1O	/	0.5	-20.5	2.1	/
COC(=O)C[C@H]1C[C@H]2c3cc(NC(=O)CN(C)C)ccc3O[C@H]2[C@@H](CO)O1	1.4	/	/	/	/
CCCN(C)C[C@H]1Oc2ncc(Br)cc2C(=O)N([C@H](C)CO)C[C@H]1C	-2.8	/	/	/	/
O=C(C[C@@H]1CC[C@H](NS(=O)(=O)c2ccc(F)cc2)[C@@H](CO)O1)NCc1ccc(Cl)c(Cl)c1	-0.1	/	/	/	/
O=C(NCC1CCCCC1)c1cc2ccccc2cc1O	-4.4	0.0	-9.1	10.3	/
CCCCn1c(=O)[nH]c2nc3cc(NC(C)=O)ccc3nc2c1=O	0.7	3.2	0.6	24.6	/
CCC(=O)N1CC[C@@H]2[C@H]1c1cc(-c3ccccc3F)ccc1N(C)[C@@H]2CO	-0.2	/	/	/	/
Cc1nnc(N/N=C\c2ccc(-c3cccc(C(=O)O)c3)o2)n1N	12.6	-2.9	95.4*	9.3	3.5%
Cc1ccc(N2CS(=O)(=O)/C(=C/N(C)C)C2=O)cc1	/	11.5	64.0*	-3.8	-1.1%
